Here are results for three compounds from ChEMBL document CHEMBL3763088, “Design, synthesis, and biological evaluation of water-soluble amino acid prodrug conjugates derived from combretastatin, dihydronaphthalene, and benzosuberene-based parent vascular disrupting agents” (Bioorg Med Chem, 2016).

The nature of series [1]: Cytotoxicity against human SKOV3 cells assessed as growth inhibition after 48 hrs by SRB assay. It is filed as functional, SK-OV-3. The essentials:
(§1)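 Cells kept at 37 °C, 5% CO2, up to passage 15. Plated at 7500 cells/well in DMEM with 5% FBS and 1% gentamycin, grown 24 h, then given 10-fold serial dilutions for 48 h. Fixed with 10% TCA (final), SRB-stained, read at 540 nm, normalized at 630 nm. GI50 is the concentration halving net protein staining versus controls, taken from optical density data.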
On the technique in general: The SRB assay estimates cell density from bound dye.

The test system of series [2] is NCI-H460. Briefly: Cytotoxicity against human NCI-H460 cells assessed as growth inhibition after 48 hrs by SRB assay. It is filed as functional. The method, boiled down: as §1
Series [3] in a line: Cytotoxicity against human DU145 cells assessed as growth inhibition after 48 hrs by SRB assay. The format is functional, DU-145. The method, boiled down: as §1
Series [4] relates to MDA-MB-231. The series is described as follows: Induction of tumor-specific vascular damage in luciferase expressing human MDA-MB-231 cells xenografted in SCID mouse assessed as reduction in light emission at 15 mg/kg at 4 hrs post dose by bioluminescence imaging assay (reference value: 22%). The format is functional. To be noted: MDA-MB-231, 4 h. On the technique in general: In xenograft studies the graft and the host belong to different species.

Series [5] has as its system MDA-MB-231. The series is described as follows: Induction of tumor-specific vascular damage in luciferase expressing human MDA-MB-231 cells xenografted in SCID mouse assessed as reduction in light emission at 15 mg/kg at 24 hrs post dose by bioluminescence imaging assay (reference value: 24%). It is filed as functional. The conditions noted are these: MDA-MB-231, 24 h.

Series [6] has as its system MDA-MB-231. Briefly: Induction of tumor-specific vascular damage in luciferase expressing human MDA-MB-231 cells xenografted in SCID mouse assessed as reduction in light emission at 10 mg/kg at 4 hrs post dose by bioluminescence imaging assay (reference value: 22%). The format is functional. The conditions noted are these: MDA-MB-231, 4 h.
The test system of series [7] is MDA-MB-231. Briefly: Induction of tumor-specific vascular damage in luciferase expressing human MDA-MB-231 cells xenografted in SCID mouse assessed as reduction in light emission at 10 mg/kg at 24 hrs post dose by bioluminescence imaging assay (reference value: 24%). It is filed as functional. The conditions noted are these: MDA-MB-231, 24 h.
Series [8] deals with T1, Leucine aminopeptidase (Sus scrofa, UniProt Q29571).
T1 sequence (Q29571 whole entry): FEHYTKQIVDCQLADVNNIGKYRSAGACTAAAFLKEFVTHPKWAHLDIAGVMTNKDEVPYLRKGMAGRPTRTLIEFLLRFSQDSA
The series is described as follows: Activity at porcine leucine aminopeptidase by HPLC analysis. It is filed as ADME. To be noted: pig. The method, boiled down: (§2)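 Porcine kidney microsomal LAP; units defined with 24 mM L-leucine p-nitroanilide in 50 mM sodium phosphate pH 7.2 at 37 °C. Enzyme preincubated in the same buffer at 37 °C, then substrate added. Aliquots were quenched with acetonitrile on ice, centrifuged and run on C18 HPLC (acetonitrile/water, 0.05% TFA, 1.0 mL/min, 22 °C, diode-array UV). Cleavage % from the parent/prodrug peak-area ratio; amounts from calibration curves.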

The target of series [9] is T1, Leucine aminopeptidase. Briefly: Prodrug conversion assessed as porcine leucine aminopeptidase-mediated compound cleavage by HPLC analysis. It is filed as ADME. The conditions noted are these: pig. The essentials:
as §2

Series [10] is described as follows: Cytotoxicity against human SKOV3 cells assessed as growth inhibition using compound dissolved in DMSO after 48 hrs by SRB assay. To be noted: SK-OV-3, 48 h. The format is functional. The method, boiled down:
as §1

For series [11], the system named is NCI-H460. The series is described as follows: Cytotoxicity against human NCI-H460 cells assessed as growth inhibition using compound dissolved in DMSO after 48 hrs by SRB assay. The format is functional. To be noted: NCI-H460, 48 h. The method, boiled down:
as §1

Series [12] in a line: Cytotoxicity against human DU145 cells assessed as growth inhibition using compound dissolved in DMSO after 48 hrs by SRB assay. It is filed as functional. The conditions noted are these: DU-145, 48 h. The essentials: as §1
The nature of series [13]: Cytotoxicity against human SKOV3 cells assessed as growth inhibition using compound dissolved in water after 48 hrs by SRB assay. It is filed as functional. To be noted: SK-OV-3, 48 h. The method, boiled down: as §1
Series [14] has as its system NCI-H460. The series is described as follows: Cytotoxicity against human NCI-H460 cells assessed as growth inhibition using compound dissolved in water after 48 hrs by SRB assay. The format is functional. The conditions noted are these: NCI-H460, 48 h. The essentials:
as §1

A short description of series [15]: Cytotoxicity against human DU145 cells assessed as growth inhibition using compound dissolved in water after 48 hrs by SRB assay. It is filed as functional. To be noted: DU-145, 48 h. The method, boiled down: as §1
Series [16] deals with T1, Leucine aminopeptidase. The series is described as follows: Prodrug conversion assessed as porcine leucine aminopeptidase-mediated compound cleavage at 25 hrs using 0.12 units of enzyme by HPLC analysis. It is filed as ADME. To be noted: pig. The essentials:
as §2

In series [17] the target is T1, Leucine aminopeptidase. Briefly: Drug level assessed as porcine leucine aminopeptidase-mediated compound formation treated with (Z)-N,N''-(3-Methoxy-6-(3,4,5-trimethoxystyryl)-1,2-phenylene)bis(2-aminoacetamide) after 25 hrs using 1.5 units of enzyme by HPLC analysis. It is filed as ADME. The conditions noted are these: pig. The method, boiled down:
as §2

In series [18] the target is T1, Leucine aminopeptidase. The series is described as follows: Drug level assessed as porcine leucine aminopeptidase-mediated compound formation treated with (Z)-N,N''-(3-Methoxy-6-(3,4,5-trimethoxystyryl)-1,2-phenylene)bis(2-aminoacetamide) after 25 hrs using 0.12 units of enzyme by HPLC analysis. It is filed as ADME. To be noted: pig. The method, boiled down:
as §2

For series [19], the target named is T1, Leucine aminopeptidase. The series is described as follows: Drug level assessed as porcine leucine aminopeptidase-mediated compound formation treated with (Z)-N,N''-(3-Methoxy-6-(3,4,5-trimethoxystyryl)-1,2-phenylene)bis(2-aminoacetamide) after 25 hrs using 3.7 units of enzyme by HPLC analysis. To be noted: pig. It is filed as ADME. The essentials:
as §2

A further series has as its target Tubulin (Bos taurus, UniProt Q6B856+Q862L2+Q862F3). The series is described as follows: Inhibition of bovine brain tubulin polymerization preincubated for 15 mins by spectrophotometric analysis. The method, boiled down: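 Purified bovine brain tubulin, 1.0 mg/mL (10 μM), in 0.8 M monosodium glutamate pH 6.6 with 4% DMSO and varied compound. Temperature jumped from 0 to 30 °C; turbidity at 350 nm followed for 20 min.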

With `COc1ccc2c(c1NC(=O)CN)CCC=C2c1cc(OC)c(OC)c(OC)c1.Cl`, the GI50 (in general, the concentration giving 50% growth inhibition) in [1] is 48.5 nM; in the series on NCI-H460 [2], 42 nM; in series [3] it was 58.5 nM. In addition, the inhibition in vivo (commonly the drop in the measured response relative to a control, in per cent) at 15 mg/kg came to 97% in the series with MDA-MB-231 [4] and 90% in the series on MDA-MB-231 [5]. The figures for the inhibition in vivo at 10 mg/kg in the series with MDA-MB-231 [6] and with MDA-MB-231 [7] were 70% and 55%, respectively. Also, the Activity at Leucine aminopeptidase [8] was 15.5 µM/min. Further, on Leucine aminopeptidase [9], the Drug metabolism was 100%.

`COc1ccc(/C=C\c2cc(OC)c(OC)c(OC)c2)c(NC(=O)CN)c1NC(=O)CN.Cl.Cl`: the GI50 in series [10] is 39300 nM; in the series on NCI-H460 [11], more than 68500 nM; in series [12], more than 64700 nM; in series [13], more than 56400 nM; with NCI-H460 [14], more than 96600 nM; in [15] it was more than 90400 nM. The Drug metabolism is recorded as more than 95% on Leucine aminopeptidase [16] and less than 50% at Leucine aminopeptidase [9].

Consider `COc1ccc(/C=C\c2cc(OC)c(OC)c(OC)c2)c(N)c1N`, for which the GI50 came to 23.5 nM in series [1] (Homo sapiens, SK-OV-3, 48 h); 35.9 nM in the series on NCI-H460 [2]; 39.1 nM in series [3]. Moreover, the Drug metabolism result at Leucine aminopeptidase [17], at Leucine aminopeptidase [18] and on Leucine aminopeptidase [19] was “metabolite_detected” in each case. The IC50 – broadly, the concentration needed to halve the response being measured – on Tubulin amounted to 1500 nM.
